Measured values taken from publication PMC4076841 (Biomaterials, 2014).

Tests used:
[1] = Biodistribution of Pt in A375M tumor-bearing mice; type: in vivo; details: 1 mg/kg Pt IV, 24 h post injection
[2] = Toxicity and pathology studies; type: in vivo, mice
Procedure, shortened: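 Female athymic nude mice (5–6 wk, 18–22 g) were dosed IV weekly during therapeutic treatment. Mice for histology received four doses of 1 mg/kg each. Serum AST, ALT and BUN were measured, with BUN taken 7 days after the last dose. Heart, liver, spleen, lung and kidney were formalin-fixed, H&E-stained and imaged by light microscopy. Data are mean ± SEM, compared by one-way ANOVA.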

[3] = cited from earlier work
[4] = cited from earlier work; remark: listed apart in the source

Row | SMILES | accumulation in tumors, injected dose (ID) per gram [1] | nephrotoxicity (kidney H&E histology) ([2]; four doses, 1 mg/kg each) | BUN versus control group ([2]; measured 7 days after the last treatment) | ALT ([2]; serum, after treatment) | AST ([2]; serum, after treatment) | solubility in water and organic solvents [3] | anti-tumor efficacy [4]
1 | [NH2][Pt]([NH2])([Cl])[Cl] [CDDP, cisplatin] | 1.2 % ID/g | glomeruloscelorsis, tubular cell atrophy, and cystic dilatation of renal tubes | no significant difference | fell within the normal range | fell within the normal range |  | 
2 | [NH2][Pt]([NH2])([I])[I] [CDDP-I, iodinated cisplatin] |  |  |  |  |  | insolubility | ineffective
